Measured values from ChEMBL document CHEMBL1128272, “Stereoselective LSD-like activity in a series of d-lysergic acid amides of (R)- and (S)-2-aminoalkanes” (J Med Chem, 1995).
The source made the active and inactive calls. The rule behind the calls is not given here.

Assays:
[1] = target: T1, 5-hydroxytryptamine receptor 1A (Rattus norvegicus, UniProt P19327); test: Binding affinity was measured against 5-hydroxytryptamine 1A receptor by displacement of [3H]8-OH-DPAT by lysergic acid amides
T1 sequence (P19327 whole entry): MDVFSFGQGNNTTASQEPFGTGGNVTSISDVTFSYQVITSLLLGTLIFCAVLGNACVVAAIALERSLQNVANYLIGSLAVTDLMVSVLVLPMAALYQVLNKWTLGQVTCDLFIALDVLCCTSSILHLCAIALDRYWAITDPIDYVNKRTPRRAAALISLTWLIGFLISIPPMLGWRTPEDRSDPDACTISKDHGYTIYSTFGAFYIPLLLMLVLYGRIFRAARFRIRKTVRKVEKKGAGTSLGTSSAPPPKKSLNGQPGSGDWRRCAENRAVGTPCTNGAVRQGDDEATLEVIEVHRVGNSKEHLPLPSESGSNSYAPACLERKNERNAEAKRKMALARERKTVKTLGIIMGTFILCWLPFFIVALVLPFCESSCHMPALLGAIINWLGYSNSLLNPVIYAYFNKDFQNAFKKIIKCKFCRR
Outline: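 Rat hippocampal membranes from pooled male Sprague-Dawley rats, preincubated at 37 °C, in 50 mM Tris HCl (pH 7.4) with 0.5 mM Na2EDTA, 0.1% ascorbate and 10 μM pargyline. Competition against 0.75 nM [3H]-8-OH-DPAT for 10 min at 37 °C, then GF/C filtration and scintillation counting. Triplicates. Three to four experiments combined, analysed with EBDA/LIGAND.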

[2] = target: T2, 5-hydroxytryptamine receptor 2A (Rattus norvegicus, UniProt P14842); test: (§1) Binding affinity was measured against 5-hydroxytryptamine 2A receptor by displacement of [3H]- ketanserin by lysergic acid amides
T2 sequence (P14842 whole entry): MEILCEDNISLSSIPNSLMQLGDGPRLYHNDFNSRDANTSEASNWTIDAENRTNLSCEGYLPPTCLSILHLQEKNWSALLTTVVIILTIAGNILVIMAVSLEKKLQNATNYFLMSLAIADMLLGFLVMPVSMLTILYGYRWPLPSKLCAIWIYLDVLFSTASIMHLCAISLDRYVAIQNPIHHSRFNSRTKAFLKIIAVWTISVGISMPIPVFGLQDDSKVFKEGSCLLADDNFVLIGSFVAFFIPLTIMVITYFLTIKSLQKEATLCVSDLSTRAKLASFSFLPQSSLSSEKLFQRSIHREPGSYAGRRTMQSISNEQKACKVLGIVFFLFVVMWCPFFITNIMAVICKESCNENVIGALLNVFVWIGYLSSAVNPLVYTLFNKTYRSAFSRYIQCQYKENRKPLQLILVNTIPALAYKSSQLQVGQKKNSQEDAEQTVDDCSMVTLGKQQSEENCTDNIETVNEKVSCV
Outline: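 Rat frontal cortex membranes from pooled male Sprague-Dawley rats, preincubated at 37 °C, in 50 mM Tris HCl (pH 7.4) with 0.5 mM Na2EDTA, 0.1% ascorbate, 10 μM pargyline and 5.7 mM CaCl2. Displacement of 0.75 nM [3H]ketanserin with 200–400 μg protein for 15 min at 37 °C, then GF/C filtration. Triplicates. Three to four experiments combined.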

Rattus norvegicus [3] = test: Compound was tested for its effect on animals. Value reported as number of rats disrupted in trained rats at a dose of 440 (nmol/kg); format: functional
Outline: (§2)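 Two-lever drug discrimination in food-restricted rats (~80% free-feeding weight) trained on FR 50 to tell saline from LSD tartrate (186 nmol/kg, 0.08 mg/kg ip, 30 min pre-session). Test drugs were given ip in saline, 1 mL/kg. Test sessions ran under extinction, ending at 50 presses on either lever. Testing required 85% training accuracy. Counts of rats tested and disrupted were recorded, plus the percentage selecting the drug lever.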

Rattus norvegicus [4] = test: Compound was tested for its effect on animals. Value reported as number of rats disrupted in trained rats at a dose of 1760 (nmol/kg); format: functional; outline: as §2
Rattus norvegicus [5] = test: Compound was tested for its effect on animals. Value reported as number of rats disrupted in trained rats at a dose of 186 (nmol/kg); format: functional; outline: as §2
Rattus norvegicus [6] = test: Effective dose in trained rats was determined at a dose of 220 (nmol/kg); format: functional, organism-based
Rattus norvegicus [7] = test: Percentage of animals selecting drug lever in trained rats at a dose 440 (nmol/kg); format: functional; outline: as §2
Rattus norvegicus [8] = test: Percentage of animals selecting drug lever in trained rats at a dose 1760 (nmol/kg); format: functional; outline: as §2
Rattus norvegicus [9] = test: Percentage of animals selecting drug lever in trained rats at a dose 220 (nmol/kg); format: functional; outline: as §2
[10] = target: T2, 5-hydroxytryptamine receptor 2A; test: as §1; remark: listed apart in the source
Outline: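 Rat frontal cortex membranes from pooled male Sprague-Dawley rats, preincubated at 37 °C, in 50 mM Tris HCl (pH 7.4) with 0.5 mM Na2EDTA, 0.1% ascorbate, 10 μM pargyline and 5.7 mM CaCl2. Triplicates. Three to four experiments combined.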

Rattus norvegicus [11] = test: Compound was tested for its effect on animals. Value reported as number of rats disrupted in trained rats at a dose of 639 (nmol/kg); format: functional; outline: as §2
Rattus norvegicus [12] = test: Compound was tested for its effect on animals. Value reported as number of rats disrupted in trained rats at a dose of 426 (nmol/kg); format: functional; outline: as §2
Rattus norvegicus [13] = test: Compound was tested for its effect on animals. Value reported as number of rats disrupted in trained rats at a dose of 213 (nmol/kg); format: functional; outline: as §2
Rattus norvegicus [14] = test: Effective dose in trained rats was determined at a dose of 213 (nmol/kg); format: functional, organism-based
Rattus norvegicus [15] = test: Percentage of animals selecting drug lever in trained rats at a dose 426 (nmol/kg); format: functional; outline: as §2
Rattus norvegicus [16] = test: Percentage of animals selecting drug lever in trained rats at a dose 639 (nmol/kg); format: functional
Outline: (§3)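 Drug-naive rats held at about 80% of free-feeding weight were trained on a two-lever FR50 food schedule to tell ip LSD tartrate (186 nmol/kg, 0.08 mg/kg) from saline, given 30 min before sessions. Test drugs were given ip in saline (1 mL/kg). Tests ran under extinction and ended at 50 presses on either lever. Rats had to hold 85% correct on training days. Read-out was % selecting the drug lever per dose.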

Rattus norvegicus [17] = test: Percentage of animals selecting drug lever in trained rats at a dose 213 (nmol/kg); format: functional; outline: as §2
Rattus norvegicus [18] = test: Compound was tested for its effect on animals. Value reported as number of rats disrupted in trained rats at a dose of 500 (nmol/kg); format: functional; outline: as §2
Rattus norvegicus [19] = test: Compound was tested for its effect on animals. Value reported as number of rats disrupted in trained rats at a dose of 63 (nmol/kg); format: functional; outline: as §2
Rattus norvegicus [20] = test: Compound was tested for its effect on animals. Value reported as number of rats disrupted in trained rats at a dose of 250 (nmol/kg); format: functional; outline: as §2
Rattus norvegicus [21] = test: Effective dose in trained rats was determined at a dose of 63 (nmol/kg) Value in parentheses are with 95% confidence intervals; format: functional
Rattus norvegicus [22] = test: Compound was tested for its effect on animals. Value reported as number of rats disrupted in trained rats at a dose of 125 (nmol/kg); format: functional; outline: as §2
Rattus norvegicus [23] = test: Percentage of animals selecting drug lever in trained rats at a dose 250 (nmol/kg); format: functional; outline: as §2
Rattus norvegicus [24] = test: Percentage of animals selecting drug lever in trained rats at a dose 500 (nmol/kg); format: functional; outline: as §3
Rattus norvegicus [25] = test: Percentage of animals selecting drug lever in trained rats at a dose 63 (nmol/kg); format: functional; outline: as §3
Rattus norvegicus [26] = test: Potency in trained rats was determined with relative to reference compound […] at a dose of 63 (nmol/kg); format: functional
Rattus norvegicus [27] = test: Percentage of animals selecting drug lever in trained rats at a dose 125 (nmol/kg); format: functional; outline: as §2
Rattus norvegicus [28] = test: Compound was tested for its effect on animals. Value reported as number of rats disrupted in trained rats at a dose of 55 (nmol/kg); format: functional; outline: as §2
Rattus norvegicus [29] = test: Compound was tested for its effect on animals. Value reported as number of rats disrupted in trained rats at a dose of 220 (nmol/kg); format: functional; outline: as §2
Rattus norvegicus [30] = test: Effective dose in trained rats was determined at a dose of 55 (nmol/kg) Value in parentheses are with 95% confidence intervals; format: functional
Rattus norvegicus [31] = test: Compound was tested for its effect on animals. Value reported as number of rats disrupted in trained rats at a dose of 110 (nmol/kg); format: functional; outline: as §2
Rattus norvegicus [32] = test: Percentage of animals selecting drug lever in trained rats at a dose 55 (nmol/kg); format: functional; outline: as §3
Rattus norvegicus [33] = test: Potency in trained rats was determined with relative to reference compound […] at a dose of 55 (nmol/kg); format: functional
Rattus norvegicus [34] = test: Percentage of animals selecting drug lever in 1-Trained rats at a dose 110 (nmol/kg); format: functional; outline: as §2
Rattus norvegicus [35] = test: Percentage of animals selecting drug lever in 1-Trained rats at a dose 220 (nmol/kg); format: functional; outline: as §2

CCCC(C)NC(=O)[C@@H]1C=C2c3cccc4[nH]cc(c34)C[C@H]2N(C)C1 (some centres not stated)
Ki [1]: 8 nM
Ki [2]: 105 nM
D (Rattus norvegicus [3]): 0%
D (Rattus norvegicus [4]): 11%
D (Rattus norvegicus [5]): 0%
ED50 (Rattus norvegicus [6]): inactive
SDL (Rattus norvegicus [7]): 0%
SDL (Rattus norvegicus [8]): 25%
SDL (Rattus norvegicus [9]): 0%

CCCCC[C@@H](C)NC(=O)[C@@H]1C=C2c3cccc4[nH]cc(c34)C[C@H]2N(C)C1
Ki [1]: 3.3 nM
Ki [10]: 80 nM

CCCCC(C)NC(=O)[C@@H]1C=C2c3cccc4[nH]cc(c34)C[C@H]2N(C)C1 (some centres not stated)
Ki [1]: 4.9 nM
Ki [10]: 55 nM
D (Rattus norvegicus [11]): 12.5%
D (Rattus norvegicus [12]): 30%
D (Rattus norvegicus [13]): 30%
ED50 (Rattus norvegicus [14]): inactive
SDL (Rattus norvegicus [15]): 0%
SDL (Rattus norvegicus [16]): 0%
SDL (Rattus norvegicus [17]): 29%

CCC(CC)NC(=O)[C@@H]1C=C2c3cccc4[nH]cc(c34)C[C@H]2N(C)C1
Ki [1]: 2.1 nM
Ki [10]: 8 nM
D (Rattus norvegicus [18]): 14%
D (Rattus norvegicus [19]): 0%
D (Rattus norvegicus [20]): 0%
ED50 (Rattus norvegicus [21]): 0.052 µmol/kg
D (Rattus norvegicus [22]): 0%
SDL (Rattus norvegicus [23]): 85%
SDL (Rattus norvegicus [24]): 92%
SDL (Rattus norvegicus [25]): 58%
Potency (Rattus norvegicus [26]): 0.92
SDL (Rattus norvegicus [27]): 67%

CCC[C@@H](C)NC(=O)[C@@H]1C=C2c3cccc4[nH]cc(c34)C[C@H]2N(C)C1
Ki [1]: 0.6 nM
Ki [10]: 4.5 nM
D (Rattus norvegicus [28]): 0%
D (Rattus norvegicus [29]): 30%
ED50 (Rattus norvegicus [30]): 0.102 µmol/kg
D (Rattus norvegicus [31]): 0%
SDL (Rattus norvegicus [32]): 14%
Potency (Rattus norvegicus [33]): 0.47
SDL (Rattus norvegicus [34]): 44%
SDL (Rattus norvegicus [35]): 100%
